Bioassay records deposited in PubChem BioAssay by The Scripps Research Institute Molecular Screening Center.
OX1R antag-1 = OX1R (human) antagonism; OX1R-expressing cells, FRET antagonist read-out; actives 1.8% (n = 330,000); inhibition, % at 6.6 µM; in the data active means inhibition mostly above about 38%, no sharp cut-off; inactive means mostly below about 40%;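 further: 0% = agonist challenge alone and 100% = reference antagonist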
CHO parental Ca = counter-screen: ATP calcium response change in parental CHO cells. parental CHO-K1, ATP-induced calcium, Fluo-8 fluorescence. inhibition, % at 5.6 µM. actives 0.63% (n = 330,000). AID 463079;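 active means inhibition above that plate's mean sample inhibition plus 3 SD, cut at about 26% in these data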;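 further: 0% = ATP-challenged DMSO wells and 100% = DMSO wells without ATP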
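Test system: parental CHO cells; detection: calcium-sensitive Fluo-8 fluorescence; evaluation: percent inhibition of calcium signal; also added: ATP as calcium-mobilizing challenge; repeats: one well per compound; control set: ATP-challenged DMSO wells low, unchallenged DMSO wells high; compound: single nominal dose of 5.6 µM per compound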
TAAR1 ag = agonists of human TAAR1. CHO RD-HGA16 TAAR1, Fluo-8 calcium fluorescence; vehicle wells 0%, saturating PEA agonist 100%. actives 0.99% (n = 360,000). AID 624467. activation, % at 3 µM. Q96RJ0;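 active means activation above the mean activation of all test compounds in the run plus 3 SD, cut at about 38% in these data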
Target sequence (Q96RJ0 whole entry, looked up): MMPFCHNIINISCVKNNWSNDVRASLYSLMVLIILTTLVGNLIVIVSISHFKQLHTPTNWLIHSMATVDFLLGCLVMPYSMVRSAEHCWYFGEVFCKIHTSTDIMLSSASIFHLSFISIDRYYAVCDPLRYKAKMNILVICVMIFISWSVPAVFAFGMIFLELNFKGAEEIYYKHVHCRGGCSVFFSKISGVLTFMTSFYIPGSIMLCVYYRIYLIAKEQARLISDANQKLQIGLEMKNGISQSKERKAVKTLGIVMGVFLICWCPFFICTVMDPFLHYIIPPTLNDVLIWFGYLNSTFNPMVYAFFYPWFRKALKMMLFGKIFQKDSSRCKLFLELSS
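Benchmarks: low control DMSO, high control PEA (EC100); System: CHO RD-HGA16 cells carrying human TAAR1 plus Gα16; Detection: Fluo-8 fluorescence, 5 s baseline then 140 s kinetic read; Schedule: 17-24 h plating, Fluo-8 75 min 37 °C, 30 min RT; Read-out basis: % activation from peak over basal fluorescence ratio, DMSO-to-PEA scaled.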
TAAR1 antagonist = human TAAR1 antagonism. Q96RJ0. CHO RD-HGA16 TAAR1, Fluo-8 calcium fluorescence, antagonist. actives 1.5% (n = 360,000). AID 624466. inhibition, % at 3 µM;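 active means inhibition above a per-plate cutoff, the mean inhibition of test compounds on that plate plus 3 SD, cut at about 49% in these data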;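 further: 0% = DMSO plus EC80 beta-PEA response and 100% = DMSO alone without agonist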
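Assay system: CHO-derived RD-HGA16 cells stably expressing human TAAR1 plus Gα16. Timing: 140 s kinetic read after compound, 140 s after agonist. Technique: kinetic Fluo-8 calcium fluorescence measurement. Measure: % inhibition of agonist calcium response.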
OX1R antag-2 = blocks the human orexin 1 receptor; inhibition, % at 5 µM; actives 0.43% (n = 330,000); AID 434989; O43613; CHO/OX1R cells, Fluo-8 calcium fluorescence, orexin A;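 active means inhibition above its plate's threshold, mean inhibition of all tested compounds on the plate plus 3 SD, cut at about 37% in these data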;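 further: 0% = orexin A challenge wells and 100% = SB-334867-A antagonist wells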
GPR7 antag = human neuropeptides B/W receptor 1 antagonism; actives 1.1% (n = 290,000); P48145; GPR7-expressing cells, fluorescence antagonist assay; inhibition, % at 4.4 µM; in the data active means inhibition above about 16%, passing the limit was not always enough;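 further: cells stimulated with the agonist NPW; 0% = agonist with vehicle and 100% = vehicle without agonist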
Target sequence (P48145 whole entry, looked up): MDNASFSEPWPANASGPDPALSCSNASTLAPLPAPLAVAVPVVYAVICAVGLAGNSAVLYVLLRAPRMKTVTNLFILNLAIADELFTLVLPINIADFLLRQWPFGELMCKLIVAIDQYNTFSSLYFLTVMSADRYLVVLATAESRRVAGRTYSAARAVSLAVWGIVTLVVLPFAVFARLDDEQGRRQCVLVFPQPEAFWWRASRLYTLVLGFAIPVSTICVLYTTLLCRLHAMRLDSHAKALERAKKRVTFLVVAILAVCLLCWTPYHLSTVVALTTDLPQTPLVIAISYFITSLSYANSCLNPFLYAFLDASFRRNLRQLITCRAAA
GPR7 antag cf = confirmation of human GPR7 antagonists | actives 52% (n = 2,400) | inhibition, % at 4.4 µM | AID 1952 | shares compounds with GPR7 antag | GPR7-expressing cells, calcium fluorescence antagonist mode; in the data active means inhibition above about 24%;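 further: stimulated with the GPR7 agonist NPW; 0% = agonist plus vehicle and 100% = vehicle alone without agonist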
MCHR1 antagonist = MCHR1 (human) antagonism in GPR7 counter-screen | shares compounds with GPR7 antag | MCHR1-expressing cells, fluorescence antagonist assay | inhibition, % at 4.4 µM | actives 62% (n = 2,400) | AID 2148; in the data active means inhibition above about 22%;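 further: 0% = vehicle with agonist and 100% = vehicle without agonist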
Starred values were filed as active, the others as inactive; nt = no result shown. Compounds with a hit are over-represented: about 4.6% of the library has one in this group of screens.

SMILES	OX1R antag-1	CHO parental Ca	TAAR1 ag	TAAR1 antagonist	OX1R antag-2	GPR7 antag	GPR7 antag cf	MCHR1 antagonist
CN(C(=O)/C=C/c1ccc([N+](=O)[O-])s1)c1ccccc1	19	-18	13	2	-12	25*	20	10
COc1ccccc1CC(=O)O/N=C(\N)c1ccccn1	8	11	1	7	-7	-8	nt	nt
COc1ccc(CCN(C)C(=S)Nc2ccc(SC(F)F)cc2)cc1OC	17	-2	5	13	-4	39*	12	11
COc1ccc(C2CCCN2CC(O)COc2ccccc2C(C)C)cc1 (configuration not stated)	14	-20	2	-26	-20	24*	33*	41*
COc1cc2c(c3c1c(=O)c1ccccc1n3C)C=CC(C)(C)O2	nt	nt	1	-29	nt	nt	nt	nt
Cc1cc(C(=O)N2CCC(Cc3ccccc3)CC2)ccc1[N+](=O)[O-]	40	-12	2	5	-21	nt	nt	21
O=[N+]([O-])c1ccc(N2CCN(c3ccccc3)CC2)nc1	18	-5	2	7	1	25	nt	nt
CC(=O)Nc1ccc(CN(C)c2c(C)nc3ccc(C(=O)NCCCN4CCCC4=O)cn23)cc1	nt	nt	3	5	nt	nt	nt	nt
COC(=O)C[C@@H]1C=C[C@H](NS(=O)(=O)c2cccc(F)c2)[C@@H](CO)O1	nt	nt	3	-11	nt	nt	nt	nt
COCc1[nH]nc2c1C(c1ccc(F)cc1)N(Cc1ccccc1)C2=O (configuration not stated)	nt	nt	3	-5	nt	nt	nt	nt
Cn1c(Cc2ccccc2)nnc1SCC(=O)NC1CCCC1	16	-3	4	1	-13	39*	-10	-4
COc1cc(CN2C[C@@H](CO)O[C@@H](n3cnc4c(NCc5ccncc5)ncnc43)C2)cc(OC)c1OC	nt	nt	0	6	nt	nt	nt	nt
O=C(/C=C/c1ccccc1)NC(NC(=S)Nc1ccc(Cl)cc1)C(Cl)(Cl)Cl (configuration not stated)	75	4	8	0	16	3	nt	nt
Cc1cc(C[n+]2cc(Br)ccc2N)c2ncccc2c1	11	-8	4	-32	-19	30*	29*	16
CC(C)[C@H](NC(=O)c1ccc(Cl)cc1Cl)C(=O)N1CCC[C@H]1C(=O)NCc1ccccc1	nt	nt	-1	-4	nt	nt	nt	nt
COc1cc(/C=N/O)ccc1Oc1ccc([N+](=O)[O-])cc1[N+](=O)[O-]	40	-18	23	4	-24	-4	nt	nt
Cc1cc(N2CCN(C(=O)OC(C)(C)C)C[C@@H]2C)ccc1N1CCN(Cc2ccccc2)[C@@H](C)C1	nt	nt	-1	14	nt	nt	nt	nt
COC(=O)C1=C(C)Nc2nc(SCc3ccccc3)[nH]c(=O)c2C1c1cccs1 (configuration not stated)	34	5	1	-6	20	33*	17	34*
CCOC(=O)C1=C(c2ccccc2)NC(=O)NC1c1ccc(O)c(Cl)c1 (configuration not stated)	8	-3	1	41	9	75*	66*	49*
CCn1c2ccccc2c2nc3cc(OC)c(OC)cc3nc21	27	-11	11	1	-3	7	nt	nt
CCOc1ccc2nc(NC(=O)CSc3cn[nH]n3)sc2c1	34	5	-1	14	-2	22*	-4	6
CCC(=O)OCCn1c(=O)c2cc3c(=O)n(CCOC(=O)CC)c(=O)c3cc2c1=O	19	2	1	4	-2	8	nt	nt
COc1ccc(Nc2nnc(-c3ccc(C(=O)NCCO)cc3)c3ccccc23)cc1	25	-15	-1	-2	-10	60*	2	36*
COC(=O)C1=C(C)N(Cc2ccccc2C(F)(F)F)C(=NCc2ccc3c(c2)OCO3)NC1c1ccccc1 (configuration not stated)	nt	nt	13	10	nt	nt	nt	nt
COc1ccccc1N1CCN(S(=O)(=O)c2ccc3c(c2)oc(=O)n3C)CC1	12	-1	2	-1	-9	30*	4	-2
SMILES	OX1R antag-1	CHO parental Ca	TAAR1 ag	TAAR1 antagonist	OX1R antag-2	GPR7 antag	GPR7 antag cf	MCHR1 antagonist
Cc1cc(SCC(=O)c2ccc(O)c(O)c2)nc2ccccc12	55	1	5	-27	3	0	nt	nt
CSCCCNC(=S)N1CCN(c2ccc(C(C)=O)cc2)CC1	24	12	6	8	-2	26*	28*	31*
Cc1ccc(S(=O)(=O)Oc2ccc(/C=C3\C(=N)N4N=C(S(C)(=O)=O)SC4=NC3=O)cc2)cc1	23	24	-2	5	2	30*	14	8
Cc1cccc(OCC(=O)Nc2ccccc2N2CCN(C)CC2)c1	21	-30	4	-36	-18	31*	19	49*
S=C(NCc1ccc(Cl)cc1)NC1CCN(Cc2ccccc2)CC1	14	8	51*	7	4	25*	40*	64*
O=C(c1ccccc1)N(NC(=O)C(O)(c1ccccc1)c1ccccc1)c1cccc(F)c1	7	-7	1	8	-22	37*	15	64*
O=C(NCc1ccccc1)[C@@H]1CCCN1C(=O)[C@H]1CCCN1C(=O)c1cccs1	nt	nt	2	-40	nt	nt	nt	nt
CCOC(=O)C1CCN(S(=O)(=O)c2c(Cl)ccc3nonc23)CC1	89*	14	4	-5	9	44*	56*	46*
COC(=O)[C@@]12C[C@@H](CC(=O)NCCCCc3ccccc3)C(=O)N(Cc3ccco3)C1=CCC(C)(C)C2	nt	nt	-1	-24	nt	nt	nt	nt
COC(=O)C(C(=O)OC)c1ccc(-n2cccc2)cc1	26	-4	0	-8	-10	35*	12	9
OC(CNCc1ccco1)Cn1c2ccccc2c2ccccc21 (configuration not stated)	10	10	20	-11	3	21*	19	14
O=C(C(Cc1ccccc1)n1cccc1)N1CCN(Cc2ccccc2)CC1 (configuration not stated)	17	-15	nt	nt	-46	25*	21	12
c1ccc(CCc2nn3c(Cn4cnc5ccccc54)nnc3s2)cc1	3	-16	2	-12	-13	23*	18	28*
CCOC(=O)[C@]12CCC=C1N(Cc1ccc(Cl)cc1Cl)C(=O)[C@H](CC(=O)NCc1cccc(C(F)(F)F)c1)C2	nt	nt	0	4	nt	nt	nt	nt
